Laboratory results taken from ChEMBL document CHEMBL1122996, “Interactions of apomorphine with serum and tissue proteins” (J Med Chem, 1985).

Key:
Mus musculus [1] = species: Mus musculus; assay: Radio activity accumulation in forebrain without striatum (Excreatable reactivity) on 14 days; assay type: functional
Outline: (§1)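 Male CD-1 mice (~35 g, n=10 per group) given apomorphine 30 mg/kg fortified with [3H]-apomorphine (0.153 mCi/kg) ip, either once or daily for 14 days. Sampled 24 h after the last dose: plasma from infraorbital sinus (extractable and nonextractable radioactivity) and brain regions (striatum, cerebellum, forebrain without striatum). Radioactivity expressed as µg apomorphine equivalent per mL or per g […].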

Mus musculus [2] = species: Mus musculus; assay: Radio activity accumulation in forebrain without striatum (Excreatable reactivity) on day 1; assay type: functional; outline: as §1
Mus musculus [3] = species: Mus musculus; assay: Percentage of covalently bound total in cerebellum of mouse; assay type: functional
Outline: (§2)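 Male CD-1 mice (~35 g, n=10) given apomorphine 30 mg/kg with [3H]-apomorphine (0.153 mCi/kg) ip daily for 14 days, killed 24 h after the last dose. Plasma from infraorbital sinus; brain split into striatum, cerebellum, forebrain without striatum. Protein-bound radioactivity expressed as µg/g protein (albumin equivalent; plasma µg/mL) and as % of total tissue radioactivity.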

Mus musculus [4] = species: Mus musculus; assay: Percentage of covalently bound total in striatum of mouse; assay type: functional; outline: as §2
Mus musculus [5] = species: Mus musculus; assay: Radio activity covalently bound to cerebellum of mouse brain; assay type: functional; outline: as §2
Mus musculus [6] = species: Mus musculus; assay: Radio activity covalently bound to forebrain without striatum of mouse brain; assay type: functional; outline: as §2
Mus musculus [7] = species: Mus musculus; assay: Radio activity covalently bound to striatum of mouse brain; assay type: functional; outline: as §2
Mus musculus [8] = species: Mus musculus; assay: Radio activity accumulation in cerebellum (Excreatable reactivity) on 14 days; assay type: functional; outline: as §1
Mus musculus [9] = species: Mus musculus; assay: Radio activity accumulation in cerebellum (Excreatable reactivity) on day 1; assay type: functional; outline: as §1
Mus musculus [10] = species: Mus musculus; assay: Ratio of accumulation of radioactivity from 14 to 1 day in cerebellum; assay type: functional
Outline: (§3)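 Male CD-1 mice (~35 g, 10 per group) received 1 at 30 mg/kg ip with [³H]-1 (0.153 mCi/kg), once or daily for 14 days, with free access to food and water. At 24 h after the last dose, plasma (infraorbital sinus), brain regions, kidney, liver and GI tract were taken for radioactivity counting. The accumulation ratio is radioactivity after 14 doses divided by radioactivity after 1 dose.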

Mus musculus [11] = species: Mus musculus; assay: Radio of accumulation of radioactivity from 14 to 1 day in nonextractable radioactivity in plasma brain; assay type: functional; outline: as §3
Mus musculus [12] = species: Mus musculus; assay: Ratio of accumulation of radioactivity from 14 to 1 day in plasma contents; assay type: functional; outline: as §3
Mus musculus [13] = species: Mus musculus; assay: Radio activity in skeletal tissue (% dose/g of wet wt) on 14 days; assay type: functional
Outline: (§4)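 Male CD-1 mice (~35 g, n=10 per group) received apomorphine 30 mg/kg with [3H]-apomorphine (0.153 mCi/kg) ip, once or daily for 14 days. Killed 24 h after the last dose; GI tract (with contents or washed with distilled water), liver and kidney (rinsed of blood) and skeletal tissue taken. Radioactivity given as % of total dose; skeletal tissue as % dose/g wet weight.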

Mus musculus [14] = species: Mus musculus; assay: Radio activity in skeletal tissue(% dose/g of wet wt) contents on day 1; assay type: functional; outline: as §4
Mus musculus [15] = species: Mus musculus; assay: Ratio of accumulation of radioactivity from 14 to 1 day in skeletal tissue (%dose/g of wet wt); assay type: functional; outline: as §3
Mus musculus [16] = species: Mus musculus; assay: Ratio of accumulation of radioactivity from 14 to 1 day in liver; assay type: functional; outline: as §3
Mus musculus [17] = species: Mus musculus; assay: Radio activity of [3H]-l in mice kidney on day 1; assay type: functional; outline: as §4
Mus musculus [18] = species: Mus musculus; assay: Radio activity of [3H]-l in mice kidney on 14 days; assay type: functional; outline: as §4
Mus musculus [19] = species: Mus musculus; assay: Ratio of accumulation of radioactivity from 14 to 1 day in kidney; assay type: functional; outline: as §3
Mus musculus [20] = species: Mus musculus; assay: Radio activity of [3H]-l in mice liver on 14 days; assay type: functional; outline: as §4
Mus musculus [21] = species: Mus musculus; assay: Radio activity of [3H]-l in mice liver on day 1; assay type: functional; outline: as §4
Mus musculus [22] = species: Mus musculus; assay: Percentage of covalently bound total in plasma of mouse; assay type: functional; outline: as §2
Mus musculus [23] = species: Mus musculus; assay: Radio activity covalently bound to plasma of mouse brain; assay type: functional; outline: as §2
Mus musculus [24] = species: Mus musculus; assay: Radio activity of [3H]-l in mice GI tract with its contents on day 1; assay type: functional, Gastrointestinal tract; outline: as §4
Mus musculus [25] = species: Mus musculus; assay: Radio activity of [3H]-l in mice in GI tract with its contents on 14 days; assay type: functional, Gastrointestinal tract; outline: as §4
Mus musculus [26] = species: Mus musculus; assay: Radio activity of [3H]-l in washed mice GI tract on 14 days; assay type: functional, Gastrointestinal tract; outline: as §4
Mus musculus [27] = species: Mus musculus; assay: Radio activity of [3H]-l in washed mice GI tract on day 1; assay type: functional, Gastrointestinal tract; outline: as §4
Mus musculus [28] = species: Mus musculus; assay: Ratio of accumulation of radioactivity from 14 to 1 day in GI tract with its contents; assay type: functional, Gastrointestinal tract; outline: as §3
Mus musculus [29] = species: Mus musculus; assay: Ratio of accumulation of radioactivity from 14 to 1 day in washed gastro intestinal track; assay type: functional; outline: as §3
Mus musculus [30] = species: Mus musculus; assay: Radio activity accumulation in nonextractable radioactivity in plasma brain striatum (Excreatable reactivity) on day 1; assay type: functional; outline: as §1
Mus musculus [31] = species: Mus musculus; assay: Radio activity accumulation in nonextractable radioactivity in striatum (Excreatable reactivity) on 14 days; assay type: functional; outline: as §1
Mus musculus [32] = species: Mus musculus; assay: Ratio of accumulation of radioactivity from 14 to 1 day in striatum; assay type: functional; outline: as §3
Mus musculus [33] = species: Mus musculus; assay: Radio activity accumulation in extractable reactivity in plasma (Excreatable reactivity) on day 1; assay type: functional; outline: as §1
Mus musculus [34] = species: Mus musculus; assay: Radio activity accumulation in extractable reactivity in plasma brain (Excreatable reactivity) on 14 days; assay type: functional; outline: as §1

## CN1CCc2cccc3c2[C@H]1Cc1ccc(O)c(O)c1-3 [APOMORPHINE]
Mus musculus [1]
  Accumulation: 69.6 µg/g
Mus musculus [2]
  Accumulation: 23.1 µg/g
Mus musculus [3]
  Binding: 1.71%
Mus musculus [4]
  Binding: 1.65%
Mus musculus [5]
  Binding: 0.98 µg/g
Mus musculus [6]
  Binding: 1.13 µg/g
Mus musculus [7]
  Binding: 0.94 µg/g
Mus musculus [8]
  Accumulation: 57.3 µg/g
Mus musculus [9]
  Accumulation: 20 µg/g
Mus musculus [10]
  Ratio: 2.9
Mus musculus [11]
  Ratio: 2.6
Mus musculus [12]
  Ratio: 2.6
Mus musculus [13]
  Amount: 0.394%
Mus musculus [14]
  Amount: 0.245%
Mus musculus [15]
  Ratio: 1.6
Mus musculus [16]
  Ratio: 2.6
Mus musculus [17]
  Amount: 0.107%
Mus musculus [18]
  Amount: 0.331%
Mus musculus [19]
  Ratio: 3.1
Mus musculus [20]
  Amount: 0.99%
Mus musculus [21]
  Amount: 0.38%
Mus musculus [22]
  Binding: 2.88%
Mus musculus [23]
  Binding: 0.68 µg/mL
Mus musculus [24]
  Amount: 1.48%
Mus musculus [25]
  Amount: 4.01%
Mus musculus [26]
  Amount: 0.558%
Mus musculus [27]
  Amount: 0.065%
Mus musculus [28]
  Ratio: 2.7
Mus musculus [29]
  Ratio: 9.7
Mus musculus [30]
  Accumulation: 21.4 µg/g
Mus musculus [31]
  Accumulation: 56.9 µg/g
Mus musculus [32]
  Ratio: 2.7
Mus musculus [33]
  Accumulation: 0.561 µg/mL
Mus musculus [34]
  Accumulation: 1.42 µg/mL
